Like-named read-outs stand apart in the source and are kept apart here.
Columns and labels:
[1] = system: H4 acetylation in T. gondii; conditions: ref Bougdour et al., 2009; cited from earlier work
[2] = system: bradyzoites of the EGS strain; test: Activity against bradyzoites of the EGS strain in 96 h-infected NDHF fibroblasts; assay type: cell-based, Toxoplasma gondii; conditions: 48 h; for proliferation or viability of bradyzoites: 1 and 5 μM TST, 0.1 μM SAHA
Outline: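 Tachyzoites of the EGS strain expressing SAG1mCherry/BAG1sfGFP were grown in NDHF fibroblasts for 96 h, when bradyzoite conversion and spontaneous cyst formation are higher, then treated for 48 h. DMSO was at most 0.1% (v/v). Bradyzoites were imaged by fluorescence microscopy and fluorescence intensity was quantified. Two independent experiments; one-way ANOVA with Bonferroni test.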

[3] = system: histone H3 (Lys 9/14) acetylation in T. gondii; test: Western blot of histone H3 acetylation in treated tachyzoites; assay type: cell-based, Toxoplasma gondii; conditions: 0,2 μM SAHA, 1 μM TST, 48 h
Outline: (§1)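 Infected NDHF fibroblasts were treated for 48 h. Tachyzoites were released by 30G needle passage, pelleted at 2000 rcf for 10 min and filter-purified; 10^6 parasites were cryolysed with protease inhibitors. Primary antibodies, 1 h: H3 and acetyl-H3 Lys9/14 each 1:1000; H4 1:3000, acetyl-H4 Lys16 1:1000; α-tubulin 1:1000, acetylated α-tubulin 1:2000. Detection by HRP secondaries and ECL. Bands from three experiments were normalised to GAPDH, and acetylated/total ratios were computed.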

[4] = system: histone H4 (lys16) acetylation in T. gondii; test: Western blot of histone H4 acetylation in treated tachyzoites; assay type: cell-based, Toxoplasma gondii; conditions: 0,2 μM SAHA, 1 μM TST, 48 h
Outline: as §1

[5] = system: i. p. (intra peritoneal) macrophages; test: Cytotoxicity assay in host cells; assay type: cell-based, mouse; conditions: read-out: Macrophages CC50; 48h
[6] = Cytotoxicity assay in host cells; assay type: cell-based; conditions: mouse, primary microglial cultures (mixed astrocytes/microglia)
[7] = system: T. gondii α-tubulin; test: Western blot of α-tubulin and acetylated α-tubulin in treated tachyzoites; assay type: cell-based, Toxoplasma gondii; conditions: 1 μM TST, 0.1 μM SAHA, 48 h
Outline: as §1

[8] = system: T. gondii RH strain (type I) tachyzoites; test: Antiproliferative assay, tachyzoites of RH strain in LLC-MK2 cells; assay type: cell-based; conditions: Toxoplasma gondii
[9] = system: T. gondii ME49 strain (type II) tachyzoites; test: Effect on tachyzoites of the ME49 strain in NDHF fibroblasts; assay type: cell-based, Toxoplasma gondii; conditions: 1 μM TST, 0.1 μM SAHA, 24 h
[10] = system: T. gondii EGS strain (atypical, I/III); test: Antiproliferative assay, tachyzoites of EGS strain; assay type: cell-based; conditions: Toxoplasma gondii, 48 h, read-out: T. gondii EGS IC50
[11] = system: NDHF fibroblasts; test: Cytotoxicity assay in host cells; assay type: cell-based, Human
[12] = Cytotoxicity assay in host cells; assay type: cell-based, Human; conditions: human, NDHF fibroblasts; for CC50 at 48 h: NDHF CC50, 48h
[13] = system: T. gondii RH-ACP-YFP tachyzoite mitochondria; test: MitoTracker fluorescence analysis of parasite mitochondria; assay type: cell-based, Toxoplasma gondii; conditions: 1 μM TST, 0.1 μM SAHA, 24 h
Outline: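 NDHF fibroblasts infected with RH-ACP-YFP tachyzoites were treated for 24 h, then incubated with 50 nM MitoTracker Red CMXRos for 45 min. Mitochondrial membrane potential and partitioning were assessed by confocal and SR-SIM imaging. Two independent experiments.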

[14] = system: T. gondii RH tachyzoites; test: Fluorescence microscopy of cell division and apicoplast; assay type: cell-based, Toxoplasma gondii; conditions: 1 μM TST, 0.1 μM SAHA, 24 h; for effect on apicoplast: ACP-YFP tachyzoites
Outline: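 NDHF fibroblasts were infected with RH-ACP-YFP tachyzoites and treated for 24 h, then fixed 40 min in 4% formaldehyde/PBS and permeabilised 15 min in 0.5% Triton X-100. Staining used anti-SAG1 and rabbit anti-centrin1 (1:1000), Alexa secondaries (1:800) and Hoechst (0.5 μg/mL). Daughter budding was also examined in RH-infected cells with anti-IMC1 (1:1000). Imaging by confocal and SR-SIM; two independent experiments.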

[15] = system: T. gondii; conditions: cited from earlier work

Molecule	proliferation or viability of bradyzoites [2]	acetylation levels of H3 (Lys 9/14), rH3ac/rH3 [3]	acetylation levels of H4 (lys16), rH4ac/rH4 [4]	CC50 [5]	CC50 at 48 h [6]	tachyzoite proliferation, ME49 strain [9]	CC50 at 48 h [12]	effect on parasite mitochondria (Mitotracker) [13]	effect on cell division / daughter cell budding [14]	effect on apicoplast [14]	further results
FR235222											H4 acetylation [1]: increased H4 acetylation
CN1CCc2c(c3ccccc3n2Cc2ccc(C(=O)NO)cc2)C1 [TST, Tubastatin A]	inhibited significantly	decrease below the levels of the untreated cells	significant increase	13.5 µM	> 20 µM	inhibit tachyzoite proliferation significantly	> 20 µM	reduction of the labeling intensity of mitochondria	formation of a rounded mass of parasites	Alteration at the apicoplast partition	tubulin acetylation levels, ratio rTubac/rTub [7]: no change; IC90 ([8]; LLC-MK2): 5 µM; IC50 ([8]; LLC-MK2, 24 h): 0.019 ± 0.001 µM; IC50 ([8]; LLC-MK2, 48 h, read-out: T. gondii RH IC50): 0.52 µM; IC50 [10]: 0.29 µM; CC50 times higher than the IC50 obtained for T. gondii ([11]; CC50 in NDHF after 120 h): 57 times; selective index ([11]; in different types of mammalian cells after 48 h of treatment): at least 20; CC50 at 120 h ([12]; CC50, NDHF fibroblasts, treatment for 120 h with higher concentrations (20–80 μM)): 29.9 µM
O=C(CCCCCCC(=O)Nc1ccccc1)NO [SAHA, Suberoylanilide Hydroxamic Acid]	inhibited significantly	modest increase	modest increase	4.61 µM	> 20 µM	inhibit tachyzoite proliferation significantly	> 20 µM	mitochondrion fragmentation	masses of damaged parasites showing several centrosomes	apicoplast fragmentation	amount of bradyzoites in the culture ([2]; 0.2 μM SAHA): maintained the same amount of bradyzoites in the culture as in the control
CCc1nc(N)nc(N)c1-c1ccc(Cl)cc1 [pyrimethamine]											IC50 ([15]; read-out: IC50 against T. gondii, ref Dubar et al., 2011, Martins-Duarte, 2006): 0.12 µM
COc1cccc(CC(=O)Nc2ccc(C(=O)NO)cc2)c1 [N-hydroxy-4-[2-(3-methoxyphenyl)acetamido]benzamid]											IC50 ([15]; RH strain, ref Loeuillet et al., 2018): 0.35 µM

Source: publication PMC7771113 (International Journal for Parasitology: Drugs and Drug …, 2020)
